Assay outcomes: PubChem BioAssay, several laboratories
Shown are actives, neighbours in structure and some others; about 1% of the full set was active somewhere.
ERp5 block – inhibitors of ERp5-driven insulin aggregation, primary screen, biochemical, turbidity, absorbance 650 nm, single point. Protein disulfide-isomerase A6 (Homo sapiens), Q15084. 90 min. inhibition, % at 9.99 µM. 350,000 compounds, 0.05% hits. AID 651711, 2012;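 active = mean replicate inhibition above about 25%, with every replicate also reaching it, limit read from the data, passing the limit was not always enough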
Target sequence (Q15084 whole entry, looked up): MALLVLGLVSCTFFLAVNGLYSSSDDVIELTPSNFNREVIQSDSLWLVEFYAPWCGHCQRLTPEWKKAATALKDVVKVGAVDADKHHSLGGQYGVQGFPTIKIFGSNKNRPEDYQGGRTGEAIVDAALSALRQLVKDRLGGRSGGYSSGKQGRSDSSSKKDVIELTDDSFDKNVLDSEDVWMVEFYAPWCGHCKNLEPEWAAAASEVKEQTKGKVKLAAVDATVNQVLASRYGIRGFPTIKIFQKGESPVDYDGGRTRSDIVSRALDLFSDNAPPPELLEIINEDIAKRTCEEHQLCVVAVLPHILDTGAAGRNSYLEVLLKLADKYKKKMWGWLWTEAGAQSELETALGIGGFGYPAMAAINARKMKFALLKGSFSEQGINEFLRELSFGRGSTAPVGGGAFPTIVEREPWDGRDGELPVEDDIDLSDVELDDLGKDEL
PglD inh – C. jejuni PglD acetyltransferase inhibitors, primary screen, biochemical, DTNB colorimetric, single point. purified PglD enzyme, DTNB colorimetric CoA detection. AID 602405, 2012. inhibition, % at 12.5 µM. 360,000 compounds, 0.098% hits; in the data active = inhibition above about 16%, passing the limit was not always enough
IMP-1 inhibitor – IMP-1 metallo-beta-lactamase inhibitors, primary screen, biochemical, epi-absorbance readout, Pseudomonas aeruginosa enzyme; metallo-beta-lactamase IMP-1 (Pseudomonas aeruginosa); purified IMP-1, nitrocefin hydrolysis, epi-absorbance fluorescence; inhibition, % at 5.6 µM; 290,000 compounds, 0.45% hits; AID 1556, 2009;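 active = inhibition above the mean plus 3 SD of all compounds in the same screening run, cut at about 4.5% in these data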;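 note: 0% = IMP-1 with DMSO and 100% = DMSO wells lacking enzyme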
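System: Purified recombinant IMP-1 metallo-beta-lactamase enzyme | Measured by: Fluorescence quenching readout, ex 480/em 530 nm | Replication: Singlicate | Incubation: 15 min preincubation plus 25 min reaction at 25 °C | Evaluation: Percent inhibition from optical density relative to buffer-blank wells | Benchmarks: DMSO with and without IMP-1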
PDI turbidity – inhibitors of human PDI, primary screen, biochemical, turbidity, single point, plate reader | 350,000 compounds, 0.052% hits | inhibition, % at 10 µM | AID 588391, 2011 | Protein disulfide-isomerase (Homo sapiens), P07237 | PDI insulin aggregation turbidity, A650, 90 min;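 active = mean inhibition across replicates of 30% or more, whatever share of single replicates reach that level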
PvdQ inh – P. aeruginosa PvdQ acylase inhibitors, primary screen, biochemical, fluorescence, plate reader and imaging, single point. 340,000 compounds, 0.063% hits. inhibition, % at 10 µM. purified PvdQ acylase; in the data active = inhibition above about 30%, passing the limit was not always enough;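 note: 0% = vehicle neutral wells and 100% = reference inhibitor wells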
VIM-2 inhibitor – VIM-2 metallo-beta-lactamase inhibitors, primary screen, biochemical, epi-absorbance readout, Pseudomonas aeruginosa enzyme | AID 1527, 2009 | inhibition, % at 5.6 µM | purified VIM-2, nitrocefin hydrolysis, epi-absorbance fluorescence | 290,000 compounds, 0.89% hits;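 active = inhibition above the mean of all tested compounds plus 3 SD, cutoff set per screening run, cut at about 7.5% in these data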;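 note: red hydrolysis product quenches plate fluorescence so inhibitors raise well fluorescence; 0% = enzyme with DMSO and 100% = DMSO without enzyme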
PglD inh SP – PglD acetyltransferase inhibitors, confirmation, biochemical, DTNB absorbance, single point, cherry-picked samples | shares compounds with PglD inh | Purified C. jejuni PglD, DTNB absorbance 412 nm | inhibition, % at 20 µM | 320 tested, under 10 active;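 active = mean inhibition across replicates of at least 20% with every single replicate also at 20% or more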;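 note: initial rate of CoA release by acetyl transfer from AcCoA to the UDP-4-amino sugar; 0% = median of neutral control wells and 100% = median of positive control wells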
* marks the source's active call; other numbers are inactive results; . = no result given.

SMILES | ERp5 block | PglD inh | IMP-1 inhibitor | PDI turbidity | PvdQ inh | VIM-2 inhibitor | PglD inh SP
O=S1(=O)CCO[C@H]2Cc3ccccc3[C@H]2N1Cc1ccc(F)cc1 | -3 | 27* | -1 | 0 | -1 | 0 | -6
CC(C)NC(=O)N(C)C[C@H]1Oc2ccc(NC(=O)NC3CCCCC3)cc2CC(=O)N([C@H](C)CO)C[C@@H]1C | 2 | 2 | . | . | . | . | .
O=C(O)/C(=C\c1ccc(Br)cc1)NC(=O)c1cccs1 | 5 | 25* | -5 | 2 | -16 | -1 | 2
O=C(NCC1CCCO1)[C@@H]1CSC2c3ccccc3C(=O)N21 (stereo partly specified) | . | 22* | -3 | -3 | 0 | -4 | -6
CC(C)OCCCn1c(=NC(=O)c2cccs2)c(C#N)cc2c(=O)n3ccccc3nc21 | 0 | 68* | -3 | -2 | . | 0 | -8
CC(C)NC(=O)Nc1ccc2c(c1)C(=O)N(C)[C@@H]1CC[C@H](CC(=O)Nc3ccccc3)O[C@H]1CO2 | 2 | 3 | . | . | . | . | .
CN(C)CC(=O)N[C@H]1C=C[C@H](CC(=O)O)O[C@@H]1CO | 2 | . | . | . | . | . | .
O=C(COC(=O)CCc1nc2ccccc2n1-c1ccccc1)Nc1cccc(Cl)c1 | . | 29* | -1 | -2 | 12 | 4 | -2
CC(O)(c1cccnc1)c1nc(-c2ccc3ccccc3c2)cs1 (stereo unspecified) | 3 | 22* | . | -2 | . | . | -1
C[C@@H]1CCCCO[C@H](CN(C)Cc2ccccc2)[C@H](C)CN([C@H](C)CO)C(=O)c2cc(NC(=O)C3CCCCC3)ccc2O1 | -5 | 0 | . | . | . | . | .
CCOc1ccc(-c2cc(C(=O)NCCCn3ccnc3)c3ccccc3n2)cc1 | 4 | . | -4 | 0 | -16 | -3 | .
COc1ccc(NC(=O)N2CCCc3cc(C)ccc32)c(OC)c1 | -27 | 30* | -2 | -4 | -2 | -2 | -8
C[C@@H]1CN([C@H](C)CO)C(=O)c2cc(NS(=O)(=O)c3ccc(F)cc3)ccc2O[C@@H](C)CCCCO[C@H]1CN(C)C(=O)Nc1ccccc1 | 3 | . | . | . | . | . | .
COc1ccc(-n2ccnc2)cc1 | 5 | 37* | -2 | 11 | 7 | -2 | 9
O=C(Oc1coc(CSc2nnc(NC(=O)C3CC3)s2)cc1=O)c1c(F)cccc1F | 6 | 63* | -2 | -1 | 19 | 2 | 4
c1ccc(COc2ncnc3c2ncn3CCCNCc2cccs2)cc1 | -2 | 28* | . | 1 | . | . | 1
O=C(NCc1ccco1)C1OCCc2ccccc21 (stereo unspecified) | . | 25* | -3 | -5 | -4 | -1 | -1
COc1ccc(CSc2nc(O)cc(=O)n2CC(C)C)cc1F | 0 | 21* | -1 | -6 | -20 | -1 | 2
COc1ccc(C#Cc2ccc3c(c2)[C@H]2[C@H](CCN2C(=O)c2ccccn2)[C@@H](CO)N3)cc1 | 9 | . | . | . | . | . | .
CCn1c(SCc2nc3sc(C(=O)O)c(C)c3c(=O)[nH]2)nc2ccccc21 | . | 28* | -4 | -23 | -7 | -4 | 47*
O=[N+]([O-])c1cc([N+](=O)[O-])c(Oc2c(F)cccc2F)cc1NN1CCCCC1 | -2 | -1 | -1 | 3 | -14 | 2 | .
Cc1cc(C)c2c(NC(N)=S)n[nH]c2n1 | 3 | 26* | -4 | -5 | -1 | -2 | 0
Cc1cc(OCC(=O)Nc2ccc(CCO)cc2)c2c(C)c(C)c(=O)oc2c1 | -1 | 0 | -3 | 3 | -13 | 5 | .
CCOC(=O)c1cnc2ccc(OCC)cc2c1NCCN1CCOCC1 | -5 | -2 | -4 | -21 | 1 | -2 | .
CC1=CC(=NOC(=O)/C=C/c2ccccc2)C=C(C)C1=O | . | 28* | -2 | 3 | 7 | 0 | -1
SMILES | ERp5 block | PglD inh | IMP-1 inhibitor | PDI turbidity | PvdQ inh | VIM-2 inhibitor | PglD inh SP
CN(C)C(=O)/C(=C/c1ccc(-c2cccc([N+](=O)[O-])c2)o1)NC(=O)c1ccccc1 | 3 | -11 | -5 | -8 | -11 | 6 | .
CC(C)Oc1cc(F)ccc1-c1cc(C(=O)Nc2cccc(C(F)(F)F)c2)[nH]n1 | -8 | 24* | . | 4 | . | . | -12
Cc1c(C)c2c(OCC(=O)NCC(C)C)cc3c(c2oc1=O)CCC(C)(C)O3 | 1 | 3 | -5 | 5 | -15 | -1 | .
C=C(C)Cn1c2ccc(NC(=O)NCc3ccccc3)cc2c(=O)n1C | 5 | 20* | . | 8 | . | . | -7
CCc1nc(NCCN2CCOCC2)c2oc3ccccc3c2n1 | . | 0 | 1 | 10 | -12 | 3 | .
O=C(O)CSc1cc(C(=O)c2ccccc2O)cn2c(=O)c3c4c(sc3nc12)CCCC4 | 8 | 22* | -1 | 22 | -2 | -3 | 1
Cc1cc(=O)oc2c3c(cc(OCC(=O)NCCN4CCOCC4)c12)OC(C)(C)CC3 | 6 | -2 | -1 | . | -6 | -1 | .
CCC(=O)N1C[C@@H](C)[C@H](OC)CN(C)C(=O)c2ccc(NC(=O)Nc3ccccc3)cc2OC[C@H]1C | -1 | 5 | . | . | . | . | .
CN(C)C(=O)CSc1nnc(-c2cc(-c3cccs3)nc3ccccc23)o1 | . | 54* | 1 | 20 | -2 | 3 | -8
Cc1c(C(=O)O)oc2c3c(ccc12)OCCO3 | . | 24* | -1 | -3 | -12 | 1 | -2
c1cncc(CNc2nc(-c3cccnc3)nc3ccccc23)c1 | -3 | 24* | -1 | 1 | 7 | 4 | 3
C[C@@H]1CCCCO[C@@H](CN(C)C(=O)c2ccccc2)[C@H](C)CN([C@@H](C)CO)C(=O)c2cc(NS(=O)(=O)c3cccs3)ccc2O1 | 1 | -2 | . | . | . | . | .
CO[C@@H]1CN(C)C(=O)c2ccc(NC(=O)c3ccc(Oc4ccccc4)cc3)cc2OC[C@H](C)NC[C@H]1C | 0 | -1 | . | . | . | . | .
CCN(CC)CC(=O)Nc1sc(C)cc1C(=O)c1ccccc1 | -1 | -4 | -4 | -6 | -1 | -1 | .
C[C@@H]1CN([C@H](C)CO)C(=O)c2cc(NC(=O)c3ccncc3)ccc2O[C@@H]1CN(C)Cc1ccc(-c2ccccc2)cc1 | -1 | 1 | . | . | . | . | .
CN(c1ccccc1)S(=O)(=O)c1ccc2[nH]c(=O)oc2c1 | 0 | 29* | -2 | 9 | -13 | -2 | 3
NC(=O)CC(NC(=O)c1ccc(Cl)cc1)C(=O)NCCc1ccc(S(N)(=O)=O)cc1 (stereo unspecified) | 3 | 23* | -4 | 3 | -8 | -3 | 0
C[C@@H]1CN([C@H](C)CO)C(=O)c2cc(-c3ccccc3)cnc2O[C@@H]1CN(C)C(=O)NC1CCCC1 | 0 | 1 | . | . | . | . | .
O=C(CCCOc1ccccc1)Nc1cccc(S(=O)(=O)N2CCOCC2)c1 | -2 | 21* | . | -18 | -15 | . | -4
